Screening results from PubChem BioAssay.
ABCB6 inh MLPCN = ABCB6 transporter inhibitors, primary screen, K562-ABCB6 cells, flow cytometry, MLPCN library. ATP-binding cassette sub-family B member 6 (Homo sapiens), Q9NP58. K562-ABCB6 porphyrin accumulation, 1 h; active compounds read low. fluorescence ratio to DMSO, % at 10 µM. 0.19% of 360,000 active. AID 602162, 2011;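 active = fluorescence ratio to DMSO below 75%, the collection mean minus 3 SD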;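 note: signal is porphyrin accumulated inside mitochondria; 100% equals median channel fluorescence of DMSO control wells; lower ratio means ABCB6 inhibition with less porphyrin fluorescence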
Target sequence (Q9NP58 whole entry, looked up): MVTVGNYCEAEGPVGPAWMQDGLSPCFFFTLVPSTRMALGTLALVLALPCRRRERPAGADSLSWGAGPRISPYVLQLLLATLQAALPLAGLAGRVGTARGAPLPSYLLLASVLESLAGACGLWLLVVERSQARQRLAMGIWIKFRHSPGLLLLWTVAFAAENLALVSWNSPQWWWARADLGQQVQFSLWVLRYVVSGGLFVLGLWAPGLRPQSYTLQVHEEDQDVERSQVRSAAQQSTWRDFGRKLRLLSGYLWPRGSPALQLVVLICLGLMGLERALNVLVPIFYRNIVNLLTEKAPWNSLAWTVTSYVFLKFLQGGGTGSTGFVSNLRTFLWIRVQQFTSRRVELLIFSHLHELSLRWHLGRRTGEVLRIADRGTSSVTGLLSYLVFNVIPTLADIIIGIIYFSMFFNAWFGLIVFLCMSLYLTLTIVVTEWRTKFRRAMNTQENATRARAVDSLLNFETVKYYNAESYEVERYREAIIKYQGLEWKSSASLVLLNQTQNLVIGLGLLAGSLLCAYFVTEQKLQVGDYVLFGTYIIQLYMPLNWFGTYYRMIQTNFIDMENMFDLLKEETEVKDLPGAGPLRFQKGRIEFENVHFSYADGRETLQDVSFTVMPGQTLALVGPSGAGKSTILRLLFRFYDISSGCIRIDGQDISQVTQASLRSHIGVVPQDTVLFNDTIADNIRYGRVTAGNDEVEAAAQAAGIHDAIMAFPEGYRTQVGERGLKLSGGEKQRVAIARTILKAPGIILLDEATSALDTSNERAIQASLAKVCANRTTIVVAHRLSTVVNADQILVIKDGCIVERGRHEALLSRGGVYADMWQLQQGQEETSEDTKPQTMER
DAGLB inh = DAGLB lipase inhibitors, primary screen, biochemical, fluorescence, HTS; Diacylglycerol lipase-beta (Homo sapiens), Q8NCG7; HEK293T DAGLB membrane lysate, EnzChek fluorogenic substrate; inhibition, % at 5.17 µM; 0.059% of 340,000 active; AID 504411, 2011; in the data active = inhibition above about 34%;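 note: 0% = enzyme with vehicle and 100% = wells lacking enzyme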
Granule exo inh = LAMP-1 surface exposure blockers, TALL-104 cells – cell-based, flow cytometry, MLPCN library, primary screen. 0.66% of 360,000 active. inhibition, % at 10 µM. TALL-104 LAMP-1 surface exposure; cells stimulated with thapsigargin and PMA;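 active = inhibition above about 55%, limit read from the data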
FGF22 binding-1 = binders of human FGF22 protein, primary screen, FGF22 synaptogenesis inhibitor project, biophysical, thermal shift, single point. recombinant FGF22 thermal shift, SYPRO orange fluorescence; percent of sucrose octasulfate shift, DMSO zero. Fibroblast growth factor 22 (Homo sapiens), Q9HCT0. activity (Tm shift, normalised), % at 9.99 µM. 1.5% of 340,000 active. AID 651658, 2012;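 active = mean Tm shift, scaled 0 neutral to 100 positive control, at about 1.3% or above, every replicate too, limit read from the data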
VLA-4 inh = inhibition in human VLA-4 binding assay, primary screen, VLA-4 allosteric modulator project, MLPCN library, flow cytometry, VLA-4 expressing cells; ligand binding flow cytometry; Integrin alpha-4 (Homo sapiens), P13612; 0.2% of 330,000 active; AID 2557, 2010; inhibition, % (about 7 µM as worked out from the volumes in the protocol); in the data active = inhibition above about 50%
MT1-MMP act inh = blockers of MT1-MMP proenzyme processing, primary screen, HT1080 RFP-PRO-GFP cells, GFP/RFP fluorescence; 0.061% of 360,000 active; GFP/RFP ratio fluorescence, overnight; percent of plate control window, DMSO zero; GFP/RFP ratio change, % at 20 µM;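 active = GFP/RFP ratio change of at least 30% with cell ATP level not reduced by more than half and red fluorescence within 50% of control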
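Test system: HT1080 RFP-PRO-GFP cells; Benchmarks: DMSO and RFP-L50D-GFP cell wells; Timing: cells overnight before dosing, compound overnight, 37 °C, 5% CO2; Compound: one 20 µM compound dose with 1% DMSO; Read-out: GFP/RFP fluorescence ratio.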
FGF22 binding-2 = binders of human FGF22 protein, dose response, FGF22 synaptogenesis inhibitor project, biophysical, thermal shift, cherry-pick retest; recombinant FGF22 thermal shift, SYPRO orange fluorescence; shares compounds with FGF22 binding-1; 2% of 1,000 active; thermal shift activity, °C (ΔTm) at 38 µM;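 active = fitted rise in melting shift crosses a set limit at or below the top valid dose tested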
SYPRO no-protein = compound-only thermal shift signal without protein, dose response, artefact control for FGF22 binder project, biochemical, cherry-picked samples, RT-PCR instrument; compound-only SYPRO orange thermal shift counter-screen, no protein; AC50, µM (highest dose often 38 µM); 2% of 1,000 active; shares compounds with FGF22 binding-1;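 active = rising signal whose fitted curve reaches the 0.54 level within the top valid dose, showing a melting point, actives reach about 13 µM in these data; inactive = the rest, including activity in the opposite direction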; note: value is where the raw curve crosses a fixed level and not half-maximal
Active calls of the source: *; i = inactive; nt = not tested or not shown; [ ] = dose if it differs, or a comment. Most compounds without a hit are left out; they make up all but 2% or so of the library.

SMILES	ABCB6 inh MLPCN	DAGLB inh	Granule exo inh	FGF22 binding-1	VLA-4 inh	MT1-MMP act inh	FGF22 binding-2	SYPRO no-protein
CCCOC(=O)c1ccc(Oc2cn[nH]c2-c2ccc(O)cc2O)cc1	102.0	-2.5	20.1	1.5*	0.5	-0.8	0.402	i
N#C/C(=C\c1ccc(N2CCOCC2)c([N+](=O)[O-])c1)c1nc2ccccc2[nH]1	96.0	4.5	1.8	1.7*	10.9	-4.1	-0.052	i
COc1ccc(Cn2nnnc2C(c2cc3cccc(C)c3[nH]c2=O)N2CCN(C)CC2)cc1 (stereo not given)	97.0	-1.2	2.5	0.3	-2.3	-6.0	nt	nt
CC(=O)c1ccc(OCCCC(=O)Nc2ccc(S(=O)(=O)N3CCOCC3)cc2)cc1	96.0	-0.1	4.2	1.9*	-0.6	0.5	-0.225	i
COC(=O)C(C)Oc1cc(OC(C)C(=O)OC)c2c(C)c(Cl)c(=O)oc2c1 (stereo not given)	97.0	-3.7	33.1	1.6*	6.0	-3.9	nt	i
C=CC1c2ccccc2/C=C(C(=O)OC)\C(C(=O)OC)=C/N1Cc1ccc(OC)cc1 (stereo not given)	nt	nt	nt	-0.2	nt	nt	nt	nt
CCOC(=O)C1CCN(C(=O)CNC(=O)c2nn(-c3ccc(OC)cc3OC)c(=O)c3ccccc23)CC1	98.0	-1.9	7.1	1.6*	2.2	-0.4	0.054	i
CC(C)CC#Cc1cnc2c(c1)C(=O)N([C@H](C)CO)C[C@H](C)[C@H](CN(C)Cc1cccc(F)c1)O2	nt	nt	nt	-0.2	nt	nt	nt	nt
CCN(CC)CC(O)COC(c1ccccc1)c1ccccc1 (stereo not given)	96.0	2.0	-3.8	0.2	6.8	1.7	nt	nt
CCCn1c(CCC(=O)O)nc2cc(S(=O)(=O)N3CCCC3)ccc21	122.0	-0.6	-0.3	29.8*	-6.2	14.5	0.088	i
N#C[C@H]1[C@H](c2ccccc2-c2ccccc2F)[C@@H](CO)N1C(=O)C1CCC1	nt	nt	nt	1.4*	nt	nt	0.141[42 µM]	i
O=C(c1ccccc1)N1CC2(C1)[C@H](c1ccccc1)[C@H](CO)N2Cc1cc(F)ccc1F	nt	nt	nt	1.3*	nt	nt	0.152[42 µM]	i
COc1ccccc1NC(=O)N[C@H]1CC[C@H](CCn2cc(-c3ccccc3OC)nn2)O[C@H]1CO	nt	nt	nt	1.7*	nt	nt	-0.098[42 µM]	i
CSc1nc2nc(Cl)c(Cl)nc2[nH]1	100.0	-0.1	-6.1	1.4*	nt	-1.8	0.039	i
CCOC(=O)c1c(C)oc2c1c1c(c3ccccc32)OCN(Cc2cccnc2)C1	103.0	0.9	1.1	nt	nt	-2.4	nt	nt
COc1ccc(-c2cn(CC[C@H]3CC[C@H](NC(=O)Nc4ccc(F)cc4)[C@@H](CO)O3)nn2)cc1	nt	nt	nt	1.5*	nt	nt	0.056[42 µM]	i
C[C@H](CO)N1C[C@H](C)[C@@H](CN(C)C(=O)C2CCCCC2)Oc2ncc(-c3ccncc3)cc2C1=O	nt	nt	nt	0.0	nt	nt	nt	nt
COc1cc(/C=C/C(=O)c2cccc([N+](=O)[O-])c2)cc(OC)c1OC	102.0	-0.1	-1.8	0.2	8.3	-8.9	nt	nt
CC(C)NC(=O)N[C@H]1CC[C@@H](CC(=O)O)O[C@@H]1CO	nt	nt	nt	1.5*	nt	nt	0.097[42 µM]	i
O=C(O)c1ccc(Cl)c(S(=O)(=O)Nc2ccc(S(=O)(=O)N3CCCC3)cc2)c1	93.0	-0.8	0.1	1.4*	26.5	2.0	-0.133	i
C[C@H](CO)N1C[C@H](C)[C@H](CN(C)CC2CCCCC2)Oc2ccc(NS(=O)(=O)c3cn(C)cn3)cc2C1=O	nt	nt	nt	-0.1	nt	nt	nt	nt
CCC(=O)N1[C@@H](CO)[C@@H]2c3ccccc3N(S(=O)(=O)c3ccc(F)cc3)C[C@@H]21	nt	nt	nt	1.4*	nt	nt	0.207	i
COc1cc2cc(NC(C)=O)cc(NCc3ccccc3)c2cc1OC	108.0	-1.4	9.7	1.5*	-4.3	-1.3	0.426	i
COc1ccc(N(CC(=O)NCCSc2ccccn2)S(C)(=O)=O)cc1	99.0	-2.9	1.4	nt	4.0	3.9	nt	nt
Cc1onc(-c2ccccc2)c1C(=O)Nc1ncc([N+](=O)[O-])s1	93.0	6.6	-17.1	1.9*	5.5	8.5	nt	i
SMILES	ABCB6 inh MLPCN	DAGLB inh	Granule exo inh	FGF22 binding-1	VLA-4 inh	MT1-MMP act inh	FGF22 binding-2	SYPRO no-protein
CCC(=O)N1CC2(C1)[C@H](c1ccc(-c3cccc(C)c3)cc1)[C@@H](CO)N2S(C)(=O)=O	nt	nt	nt	4.5*	nt	nt	-0.015	i
C[C@@H]1CCCCO[C@H](CN(C)CC2CCCCC2)[C@@H](C)CN([C@H](C)CO)C(=O)c2cc(NC(=O)C3CCCCC3)ccc2O1	nt	nt	nt	0.5	nt	nt	nt	nt
COc1cccc(-c2ccc([C@@H]3[C@@H](C#N)N(C(=O)c4ccccn4)[C@@H]3CO)cc2)c1	nt	nt	nt	-0.5	nt	nt	nt	nt
COCCNC(=O)COC(=O)/C=C/c1cnc2ccccc2n1	100.0	-1.6	3.2	nt	9.7	0.5	nt	nt
COc1cccc(S(=O)(=O)N[C@H]2CC[C@@H](CC(=O)NCc3ccccc3)O[C@H]2CO)c1	nt	nt	nt	-0.1	nt	nt	nt	nt
CC(C)NC(=O)N1C[C@@H]2[C@H](c3ccccc31)[C@@H](CO)N2Cc1ccccn1	nt	nt	nt	14.9*	nt	nt	-0.052[42 µM]	i
C/C=C/c1ccc([C@H]2[C@@H](CO)N(C(=O)CC)C23CN(C(=O)c2ccccc2)C3)cc1	nt	nt	nt	1.4*	nt	nt	0.075	i
CC(=O)c1cn(N(C)c2ncc(C(F)(F)F)cc2Cl)c(=O)[nH]c1=O	90.0	nt	-1.3	42.4	13.6	0.6	nt	nt
CCc1ccccc1NC(=O)NCc1cccnc1	95.0	3.1	0.0	0.0	-25.1	-2.6	nt	nt
Cc1ccc(-n2c(O)c(C=NC3CCS(=O)(=O)C3)c3ccccc3c2=O)cc1C (stereo not given)	100.0	0.0	-3.5	1.7*	6.3	-0.8	0.035	i
OC[C@H]1[C@@H](c2ccc(C#Cc3cccnc3)cc2)[C@H]2CN(Cc3ccccc3F)CCCCN21	nt	nt	nt	-0.3	nt	nt	nt	nt
COc1ccc(Cl)cc1C(=O)OCC(=O)c1c(N)n(C)c(=O)n(C)c1=O	103.0	-0.1	-0.5	0.0	nt	-1.7	nt	nt
